The source of these data is ChEMBL document CHEMBL1124953, “Orally effective acid prodrugs of the beta-lactamase inhibitor sulbactam” (J Med Chem, 1990).

The structures appear in SMILES notation.

Series [1] is described as follows: Area under curve (AUC) was determined. The format is ADME. On the set-up: concentration or dose not given beside the values. A digest of the protocol: (§1)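 Male outbred CD rats (70-90 g), five per prodrug, given 10 mg/kg orally in CMC diluent. Orbital plexus blood into heparinized tubes, plasma sampled over 4 h. Plasma sulbactam quantified by synergistic agar-well bioassay: Pasteurella hemolytica (ATCC 43823) in Mueller-Hinton agar with ampicillin and triphenyltetrazolium chloride, 18 h at 37 °C. Standard curve 10-0.1 μg/mL in rat plasma, zone-size regression. AUC and Cmax from concentration-time plot.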

The nature of series [2]: Maximum Concentration of the compound. In kind it is ADME, organism-based. To be noted: in vivo. A digest of the protocol:
as §1

Consider `CC1(C)[C@H](C(=O)OCOC(=O)CCCC(=O)O)N2C(=O)C[C@H]2S1(=O)=O`, for which the exposure (AUC) in series [1] is 10000 ng·h/mL. The Cmax in series [2] was 8200 ng/mL.
`CC1(C)[C@H](C(=O)OCOC(=O)CCCCC(=O)OCc2ccccc2)N2C(=O)C[C@H]2S1(=O)=O` had an AUC in series [1] of 2300 ng·h/mL. This compound yielded a peak concentration (Cmax) in series [2] of 1600 ng/mL.
The corresponding values for `CC1(C)[C@H](C(=O)OCOC(=O)CC(=O)O)N2C(=O)C[C@H]2S1(=O)=O` are 3500 ng·h/mL and 2000 ng/mL.
In the same order, the values of `CC1(C)[C@H](C(=O)OCOC(=O)CCCCC(=O)O)N2C(=O)C[C@H]2S1(=O)=O` are 7500 ng·h/mL and 5200 ng/mL.
`CC(C)(C(=O)O)C(=O)OCOC(=O)[C@@H]1N2C(=O)C[C@H]2S(=O)(=O)C1(C)C` yielded an AUC in series [1] of 6200 ng·h/mL. Also, the Cmax in series [2] was found to be 3900 ng/mL.
`CC(C)(C)C(=O)OCOC(=O)[C@@H]1N2C(=O)C[C@H]2S(=O)(=O)C1(C)C` [SULBACTAM PIVOXIL] showed an AUC in series [1] of 8500 ng·h/mL. In series [2], the Cmax came to 6200 ng/mL.
In the same order, the values of `CC1(C)[C@H](C(=O)O)N2C(=O)C[C@H]2S1(=O)=O` [SULBACTAM] are 1400 ng·h/mL and 700 ng/mL.

By AUC is commonly meant concentration integrated over time. By Cmax is commonly meant the peak of the concentration-time curve.
